Sampled rows, rich in hits. Any-hit rate of the full collection: about 4.7%.
MrgX1 antagonist: blocks BAM8-22 activation of human MrgX1 receptor | Q96LB2 | MRGX1-HEK293 calcium flux, Fluo-4, BAM8-22 antagonism; stronger effect = lower value | B-score at 10 µM | 1.3% of 310,000 active | AID 588676;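 active = calcium-response B-score plate-corrected more than 3 library SD below zero, starting fluorescence within 5 deviations, no agonist response on first addition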;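 also: peak minus trough fluorescence over baseline after final BAM8-22 challenge near maximal dose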
RGS4 pot: RGS4 potentiation or activation; HEK293 M3R/inducible RGS4, carbachol calcium flux Fluo4; stronger effect = lower value; B-score at 10 µM; 0.92% of 310,000 active; AID 463111;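 active = B-score of the integrated calcium signal more than 4 SD below the library mean, with starting fluorescence not abnormally high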;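 also: negative B-score means reduced calcium response which marks RGS4 activation or potentiation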
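Material: M3R-expressing HEK293 line, RGS4 induced by doxycycline | Schedule: Overnight RGS4 induction, 30 min dye load 37 °C, 20 min compound RT | Measured by: Fluo4 fluorescence kinetic imaging of calcium | Read-out: Integrated calcium ratio converted to B score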
KCC2 mod: modulates chloride dependent transport by human KCC2; Q9H2X9; KCC2 cells, thallium flux FluoZin-2 fluorescence; B-score of Tl+ flux slope (higher = more flux/activation; lower = inhibition) at 10 µM; 2.2% of 190,000 active;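 active = thallium flux slope and its plate-corrected score both differing from the plate sample mean at a set confidence after two filtering rounds, in either direction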;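 also: slope of fluorescence scaled to starting intensity during 10 to 20 s after thallium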
RGS4 inh: inhibitors of human RGS4 | P49798 | HEK293 M3R/RGS4 inducible, Fluo-4 calcium flux; stronger effect = higher value; triggered by carbachol at its EC20 | B-score at 10 µM | 0.45% of 310,000 active | AID 463165;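 active = B-score, a plate-corrected calcium signal, over three deviations above library mean, with baseline fluorescence within five deviations of library mean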;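 also: RGS4 expression induced by doxycycline in cells with stable M3 receptor; B-score is computed from the integrated fluorescence ratio over baseline after carbachol; higher B-score means a larger calcium signal and so more RGS4 inhibition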
MrgX1 ag: activates human MrgX1 receptor signaling; Q96LB2; AID 588627; MrgX1-HEK293 cells, Fluo-4 calcium fluorescence, agonist mode; stronger effect = higher value; B-score at 10 µM; 0.44% of 310,000 active;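 active = calcium response B-score plate-corrected fluorescence ratio at least 3 library SD, with starting fluorescence B-score inside 5 SD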
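Material: MrgX1-expressing HEK293 cells / Dosing: compound as first of three additions / Incubation: overnight seeding, then 1 h dark dye loading / Signal: Fluo-4 NW calcium fluorescence / Evaluation: B-scored fluorescence response ratio / Benchmarks: positive and negative control wells on each plate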
MrgX1 allo act: allosterically activates human MrgX1 receptor signaling; MrgX1-HEK293, Fluo-4 calcium flux, FDSS; stronger effect = higher value; B-score at 10 µM; 0.63% of 310,000 active;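 active = plate-corrected calcium response at least 3 library SD above typical, normal starting fluorescence, not activating the receptor alone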;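 also: compound read alongside a low EC10 to EC30 dose of BAM8-22 agonist; peak minus trough fluorescence over baseline measured at the second addition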
KCC2 sec1: KCC2 (human) modulation, secondary assay | shares compounds with KCC2 mod | HEK293-KCC2, thallium flux, FluoZin2 fluorescence; stronger effect = higher value | normalised thallium flux (F/F0 slope) at 10 µM | 15% of 3,700 active;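 active = thallium flux slope above the same plate's solvent-only control mean plus 3 SD; inconclusive = the two replicate wells disagree; inactive = no significant difference from solvent-only control wells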
KCC2 bumet counter: thallium flux persisting under bumetanide in KCC2 cells, counter-screen secondary assay; normalized thallium flux at 10 µM; HEK293-KCC2 + bumetanide/ouabain, thallium flux FluoZin2; stronger effect = higher value; shares compounds with KCC2 mod; AID 1714; 49% of 3,700 active;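 active = thallium entry rate above the same plate's blocked-transporter control wells by more than 3 SD; inconclusive = the two repeat wells disagree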;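 also: raw slope of fluorescence over initial fluorescence between 10 and 20 s after thallium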
KCC2 secondary2: confirmation of human KCC2 transport modulators; shares compounds with KCC2 mod; HEK293-KCC2, thallium flux FluoZin2 fluorescence; actives lie on both sides; F/F0 rise rate, 10–20 s post-thallium; normalized thallium flux at 10 µM; 23% of 3,700 active;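 active = thallium flux slope more than 3 SD above or below the plate's solvent-only control mean, mostly below; inconclusive = the two repeat wells disagreed; inactive = no significant shift from solvent-only controls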;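 also: raw slope with 0.1% DMSO as baseline and bumetanide as block control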
HEK counter1: parental HEK flux effect, counter-screen; shares compounds with KCC2 mod; HEK293 parental cells, thallium flux FluoZin2, ouabain; baseline-ratio fluorescence slope, 10–20 s after thallium; thallium flux rate (normalised fluorescence) at 10 µM; 46% of 3,700 active; AID 1716;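 active = thallium flux rate significantly above the same plate's solvent-only control wells, beyond their mean plus 3 SD; inconclusive = the two replicate wells gave conflicting results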
KCC2 retest ouab: KCC2 (human) modulation, ouabain retest; 48% of 3,700 active; shares compounds with KCC2 mod; raw Tl+ flux slope (below DMSO = inhibition, above = activation) at 10 µM; HEK293-KCC2, thallium flux FluoZin2 fluorescence; bidirectional: low = inhibitor, high = activator;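 active = thallium flux slope beyond 3 SD from same-plate DMSO control mean in most replicates, usually higher, sometimes lower; inconclusive = repeat tests gave conflicting results; inactive = no significant difference from controls in most replicates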;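 also: slope of initial-normalized fluorescence between seconds 10 and 20 after thallium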
HEK293 Tl flux2: counter-screen for KCC2 modulators: effect in parental HEK293 cells | shares compounds with KCC2 mod | thallium flux FluoZin-2 fluorescence slope | thallium flux slope at 10 µM | 33% of 3,700 active | AID 1718;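 active = thallium flux slope above the same plate's solvent-control mean plus 3 SD in both duplicate wells; inconclusive = duplicate wells that disagreed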;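 also: run without ouabain in cells lacking the KCC2 cotransporter; slope of fluorescence scaled to its starting value between 10 and 20 s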
Active calls of the source: *; i = inactive; ? = inconclusive; · = no result given.

SMILES	MrgX1 antagonist	RGS4 pot	KCC2 mod	RGS4 inh	MrgX1 ag	MrgX1 allo act	KCC2 sec1	KCC2 bumet counter	KCC2 secondary2	HEK counter1	KCC2 retest ouab	HEK293 Tl flux2
CC(=O)c1cccc(NC(=S)NC(=O)Cc2ccccc2)c1	i	i	6.17*	i	i	i	0.00788	0.00914*	?	0.0103*	0.0202	?
CCc1ccc(OCCNC(=O)c2cc(SC)ccc2Cl)cc1	i	i	-6.29*	i	i	i	0.00668	0.00528	0.0251*	0.00707	?	0.0111
CCOC(=O)N1CCN(C(=O)c2ccccc2NC(=O)COc2ccccc2C)CC1	i	i	-3.3*	i	i	i	0.00707	0.00486	0.0249*	0.00817	0.0183	0.0103
CCCCC(=O)Nc1ccc(NC(=S)NC(=O)c2ccco2)cc1OC	i	i	13.3*	i	i	i	0.0222*	0.0474*	?	0.0202*	0.0264*	0.0219*
C[C@@H]([C@H](O)c1ccccc1)N(C)C(=S)Nc1ccccc1	i	i	·	i	i	i	·	·	·	·	·	·
Cc1ccc(CCNC(=O)C2CCC(CNc3c(N4CCCC4)c(=O)c3=O)CC2)cc1 (configuration not stated)	i	i	·	i	i	i	0.00791	?	0.034	?	0.0192	0.0108
O=C(c1ccc(Cl)c([N+](=O)[O-])c1)N1CCCc2ccccc21	i	i	·	i	i	i	·	·	·	·	·	·
O=C(NCCNC(=O)c1ccccn1)c1ccccc1	i	i	·	i	i	i	·	·	·	·	·	·
CC(=O)Nc1ccc(S(=O)(=O)N2CCN(C(C)CCc3ccccc3)CC2)cc1 (configuration not stated)	i	i	·	i	i	i	0.0163	0.00489	0.0213*	0.00765	0.0138	0.0102
C=CCNC(=S)N/N=C(\C)c1cccc(OC)c1	i	i	4.86*	i	i	i	0.0126*	0.0426*	0.0317	0.015*	0.0255	0.0119*
COc1ccc(S(=O)(=O)NCCOc2ccccc2)cc1-n1cnnn1	i	i	-3.8*	i	i	i	0.00777	?	0.0249*	0.00723	0.0169*	0.00974
COc1ccc(OC)c(S(=O)(=O)NCC(c2ccco2)S(=O)(=O)c2ccccc2)c1 (configuration not stated)	i	i	·	i	i	i	·	·	·	·	·	·
CC1Cc2ccccc2N1C(=O)CN1CCCCC1 (configuration not stated)	i	i	·	i	i	i	·	·	·	·	·	·
Cc1ccc(S(=O)(=O)NCC(=O)N/N=C/c2ccc(Cl)cc2Cl)cc1	i	i	-0.793	i	i	i	·	·	·	·	·	·
O=C(NC(=S)N1CCN(c2nc(-c3ccccc3)cs2)CC1)c1cccnc1	i	i	33.6*	i	i	i	0.0277*	0.111*	?	0.0415*	0.0704*	0.0151*

High-throughput results as filed in PubChem.
